Source: ChEMBL document CHEMBL3120122, “Highly potent HCV NS4B inhibitors with activity against multiple genotypes” (J Med Chem, 2014)

Key:
[1] = tested on: Hepatitis C virus; test: Antiviral activity against HCV JFH-1 expressing NS4B infected in human HuH7 cells assessed as inhibition of viral RNA replication after 3 days by dual-glo luciferase reporter gene assay; assay type: functional, organism-based, Hepacivirus hominis; conditions: JFH-1, Huh-7, 72 h
[2] = tested on: Hepatitis C virus; test: Antiviral activity against HCV Con1 expressing NS4B H94N mutant infected in human HuH7 cells assessed as inhibition of viral RNA replication after 3 days by dual-glo luciferase reporter gene assay; assay type: functional, organism-based, Hepacivirus hominis; conditions: isolate Con1, Huh-7, 72 h
Outline: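 Tested in the HCV genotype 1b replicon assay carrying the NS4B H94N substitution, alongside the matched 1a, 1b and 2a-JFH replicon screens.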

[3] = Lipophilicity, log D of the compound at pH 7.4 by chromatographic analysis; assay type: physicochemical; conditions: buffer
[4] = tested on: Hepatitis C virus; test: Antiviral activity against HCV Con1 expressing wild type NS4B infected in human HuH7 cells assessed as inhibition of viral RNA replication after 3 days by dual-glo luciferase reporter gene assay; assay type: functional, organism-based, Hepacivirus hominis; conditions: isolate Con1, Huh-7, 72 h
Outline: (§1)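 Measured in HCV replicon assays, not infection, using genotype 1a, 1b and 2a (JFH) replicons; the read-out is inhibition of replicon replication.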

[5] = Cytotoxicity against human HuH7 cells; assay type: cell-based, Huh-7
[6] = Selectivity ratio of EC50 for HCV JFH-1 expressing NS4B to EC50 for HCV Con1 expressing wild type NS4B; assay type: functional
[7] = tested on: Hepatitis C virus; test: Antiviral activity against HCV H77 expressing wild type NS4B infected in human HuH7 cells assessed as inhibition of viral RNA replication after 3 days by dual-glo luciferase reporter gene assay; assay type: functional, organism-based, Hepacivirus hominis; conditions: genotype 1a H77, Huh-7, 72 h; outline: as §1
[8] = Displacement of tritium labeled (R)-6-cyclopropyl-4-methyl-N-(morpholin-3-ylmethyl)-8-(trifluoromethyl)quinoline-2-carboxamide from recombinant HCV genotype 1b C-terminal His6-tagged NS4B expressed in baculovirus infected insect SF9 cells after overnight incubation by scintillation proximity assay; parameters: species or system Hepatitis C virus subtype 1b
[9] = tested on: Hepatitis C virus; test: Selectivity ratio of EC50 for HCV Con1 expressing NS4B H94N mutant to EC50 for HCV Con1 expressing wild type NS4B; assay type: functional, Hepacivirus hominis, isolate Con1
[10] = tested on: Hepatitis C virus; test: Antiviral activity against HCV ED43 expressing NS4B infected in human HuH7 cells assessed as inhibition of viral RNA replication after 3 days by dual-glo luciferase reporter gene assay; assay type: functional, organism-based, Hepacivirus hominis; conditions: ED43, Huh-7, 72 h
[11] = tested on: Hepatitis C virus; test: Antiviral activity against HCV S52 expressing NS4B infected in human HuH7 cells assessed as inhibition of viral RNA replication after 3 days by dual-glo luciferase reporter gene assay; assay type: functional, organism-based, Hepacivirus hominis; conditions: S52, Huh-7, 72 h
[12] = tested on: Hepatitis C virus; test: Antiviral activity against HCV genotype 2b expressing full length NS4B infected in human HuH7 cells assessed as inhibition of viral RNA replication after 3 days by dual-glo luciferase reporter gene assay; assay type: functional, organism-based, Hepacivirus hominis; conditions: Huh-7, 72 h
[13] = Oral bioavailability in Sprague-Dawley rat; assay type: ADME, organism-based; conditions: in vivo
[14] = tested on: Hepatitis C virus; test: Antiviral activity against HCV genotype 6a expressing NS4B infected in human HuH7 cells assessed as inhibition of viral RNA replication after 3 days by dual-glo luciferase reporter gene assay; assay type: functional, organism-based, Hepacivirus hominis; conditions: Huh-7, 72 h
[15] = Intrinsic clearance in human liver microsomes at 3 uM after 1 hr in presence of NADPH and UDP-glucuronic acid; assay type: ADME; conditions: read-out: CLH (converted)
[16] = Clearance in iv dosed Sprague-Dawley rat administered as 30 mins infusion; assay type: ADME, organism-based; conditions: in vivo
[17] = tested on: Hepatitis C virus; test: Antiviral activity against HCV Con1 expressing NS4B H94S mutant infected in human HuH7 cells assessed as inhibition of viral RNA replication after 3 days by dual-glo luciferase reporter gene assay; assay type: functional, organism-based, Hepacivirus hominis; conditions: isolate Con1, Huh-7, 72 h
[18] = Intrinsic clearance in rat liver microsomes at 3 uM after 1 hr in presence of NADPH and UDP-glucuronic acid; assay type: ADME; conditions: read-out: CLH (converted)
[19] = Volume of distribution at steady state in iv dosed Sprague-Dawley rat administered as 30 mins infusion; assay type: ADME, organism-based; conditions: in vivo, read-out: Vdss
[20] = Half life in iv dosed Sprague-Dawley rat administered as 30 mins infusion; assay type: ADME, organism-based; conditions: in vivo

SMILES | EC50 [1] | EC50 [2] | chromatographic logD [3] | EC50 [4] | CC50 [5] | Ratio EC50 [6] | EC50 [7] | Kd [8] | Ratio EC50 [9] | EC50 [10] | EC50 [11] | EC50 [12] | bioavailability [13] | EC50 [14] | CLint scaled at 3 µM [15] | clearance [16] | EC50 [17] | CLint scaled at 3 µM [18] | Vd [19] | half-life [20]
Cc1cc(-c2nnc(NC3CCCC3)o2)nc2c(C(C)(C)C)cc(OCC(F)(F)F)cc12 | 3030 nM | 35 nM | 4.9 | 0.63 nM |  |  |  |  |  |  |  |  |  |  |  |  |  |  |  | 
Cc1cc(-c2nnc(NCC3OCCO3)o2)nc2c(C(C)(C)C)cc(OCC(F)(F)F)cc12 | 3580 nM | 54 nM | 3.9 | 1.3 nM | 20.4 µM | 2720 | 0.9 nM | 31 nM | 42 |  |  |  |  |  |  |  |  |  |  | 
Cc1cc(-c2nnc(NCC3OCCO3)o2)nc2c(C(C)(C)C)cc(NCC(F)(F)F)cc12 | 1100 nM | 4.3 nM | 3.6 | 0.15 nM | 16 µM |  |  |  |  |  |  |  |  |  |  |  |  |  |  | 
Cc1cc(-c2nnc(NCC3OCCO3)o2)nc2c(C(F)(F)F)cc(OCC(F)(F)F)cc12 | 15600 nM | 206 nM | 3.6 | 5 nM | 26.6 µM |  |  |  |  |  |  |  |  |  |  |  |  |  |  | 
Cc1cc(-c2nnc(N[C@H]3C[C@H](O)C3)o2)nc2c(C(C)(C)C)cc(OCC(F)(F)F)cc12 | 5220 nM | 714 nM |  | 3.5 nM | 25.9 µM |  |  |  |  |  |  |  |  |  |  |  |  |  |  | 
Cc1cc(-c2nnc(N[C@@H]3CCC[C@H](O)C3)o2)nc2c(C(C)(C)C)cc(OCC(F)(F)F)cc12 | 96 nM | 5.5 nM | 4 | 0.32 nM | 20.9 µM | 300 | 0.09 nM |  |  | 1.5 nM | 30 nM | 0.9 nM |  |  |  |  |  |  |  | 
Cc1cc(-c2nnc(N[C@@H]3CCC[C@H](O)C3)o2)nc2c(C(C)(C)C)cc(NCC(F)(F)F)cc12 | 3 nM | 0.6 nM | 3.6 | 0.09 nM | 6.25 µM | 30 | 0.08 nM |  |  | 0.9 nM | 3.7 nM | 0.6 nM | 88% | 3.1 nM | 3.67 mL/min/kg | 10.8 mL/min/kg | 0.34 nM | 4 mL/min/kg | 2.4 L/kg | 660 min
Cc1cc(-c2nnc(N[C@H]3CCC[C@@H](O)C3)o2)nc2c(C(C)(C)C)cc(NCC(F)(F)F)cc12 | 201 nM |  |  |  |  |  |  |  |  |  |  |  |  |  |  |  |  |  |  | 
COc1cc(C(F)(F)F)c2nc(-c3nnc(NCC4OCCO4)o3)cc(C)c2c1 |  | 719 nM | 3.4 | 32 nM | 50 µM |  |  |  |  |  |  |  |  |  |  |  |  |  |  | 
Cc1cc(-c2nnc(NC3CCCC3)o2)nc2c(C(C)(C)C)cc(NCC(F)(F)F)cc12 | 525 nM | 5.2 nM | 4.6 | 0.15 nM | 15.8 µM |  |  |  |  |  |  |  |  |  |  |  |  |  |  | 
Cc1cc(-c2nnc(N[C@H]3C[C@@H](O)C3)o2)nc2c(C(C)(C)C)cc(OCC(F)(F)F)cc12 | 208 nM | 41 nM | 3.4 | 1.3 nM | 10.8 µM |  |  |  |  |  |  |  |  |  |  |  |  |  |  | 
Cc1cc(-c2nnc(N[C@H]3C[C@](O)(C(F)F)C3)o2)nc2c(C(C)(C)C)cc(NCC(F)(F)F)cc12 | 25 nM | 0.74 nM | 3.7 | 0.08 nM | 5.44 µM | 312 | 0.05 nM |  |  | 0.76 nM | 2.3 nM | 0.16 nM | 25% |  | 3.33 mL/min/kg | 14.5 mL/min/kg | 4.4 nM | 3.67 mL/min/kg | 5 L/kg | 312 min
Cc1cc(-c2nnc(N[C@H]3C[C@](O)(C(F)F)C3)o2)nc2c(C(C)(C)C)cc(OCC(F)(F)F)cc12 | 684 nM | 3.4 nM | 4.1 | 0.32 nM | 6.24 µM |  |  |  |  |  |  |  |  |  |  |  |  |  |  | 
Cc1cc(-c2nnc(Nc3ccccc3)o2)nc2c(C(F)(F)F)cc(-c3ccccc3)cc12 | > 20000 nM |  | 5.6 | 5.9 nM | 86.4 µM |  |  |  |  |  |  |  |  |  | 7.67 mL/min/kg | 17.5 mL/min/kg |  | 11.7 mL/min/kg | 1.8 L/kg | 138 min
